Data on 1 compound can be found in PMC6407133 (Journal of the American Chemical Society, 2018).

Molecules are shown by their SMILES. Read-outs that look alike come from different tables or passages of the source.

For one assay, the system named is P. falciparum W2. Description: P. falciparum replication assay. Type of assay: cell-based, Plasmodium falciparum. As to conditions: read-out: 72 h EC50 Pf; 72 h treatment, no washout; P. falciparum W2 ring stage.
The test system of assay [1] is non-confluent human foreskin fibroblast (HFF) cells. Description: Cell viability assay in mammalian cells. As to conditions: non-confluent HFFs. It is filed as cell-based. The method, boiled down: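 Nontransformed primary human foreskin fibroblasts, Mycoplasma-tested, seeded nonconfluent at 2500 cells/well less than 24 h before dosing. Test compound dose–response dilutions in media applied for 1 h (then washed out) or 72 h. Viability read by CellTiter-Blue. EC50 values are the mean of n = 9 cultures from three independent experiments run in triplicate.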

Another assay concerns P. berghei. The assay is described as follows: Plasmodium berghei mouse model of infection. Type of assay: in vivo. The conditions noted are these: CD1 mice, 50 mg/kg once daily for 4 days, intravenous.

The term EC50 denotes the midpoint of the concentration-response curve. For the compound `CC(C)C[C@@H](/C=C/S(C)(=O)=O)NC(=O)[C@H](CC(C)C)NC(=O)[C@H](Cc1c[nH]c2ccccc12)NC(=O)CN1CCOCC1` [WLL-vs], the EC50 came to 0.015 ± 0.005 µM with P. falciparum W2; 65.5 ± 15.2 µM in assay [1] (read-out: 1 h EC50 HFF, 1 h treatment); 1.52 ± 0.41 µM in assay [1] (read-out: 72 h EC50 HFF, 72 h treatment). For the same compound, the “reduction of parasites on day 4” value with P. berghei came to 98%.
